Measured values reported in ChEMBL document CHEMBL1955795, “Efficient synthesis and biological evaluation of proximicins A, B and C” (Bioorg Med Chem, 2012).
Values after ≈ are worked out from the molar mass of the structure shown. Active and inactive are the calls of the source. No cut-off for these calls is given here.

Tests used:
Staphylococcus aureus [1] = test: Antimicrobial activity against Staphylococcus aureus SA 1199B over-expressing NorA MDR efflux pump after 24 hrs by MTT assay; type: functional
Outline: (§1)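 Broth microdilution MIC in cation-adjusted Mueller-Hinton broth adjusted to 20 mg/L Ca²⁺ and 10 mg/L Mg²⁺. Strains grown on nutrient agar 24 h at 37 °C before testing. Inoculum of 5 × 10⁵ cfu prepared in normal saline against a 0.5 McFarland standard, added to wells and incubated at 37 °C. MTT (5 mg/mL methanolic solution) added for 20 min. Yellow-to-dark-blue colour change indicated growth. MIC = lowest concentration with no growth.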

Escherichia coli = test: Antimicrobial activity against Escherichia coli NCTC 10418 after 24 hrs by MTT assay; type: functional; conditions: NCTC 10418, 24 h
Outline: (§2)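 Broth microdilution MIC in cation-adjusted Mueller-Hinton broth supplemented to 20 mg/L Ca2+ and 10 mg/L Mg2+. Strains grown on nutrient agar 24 h at 37 °C. Inoculum of 5 × 10⁵ cfu set in normal saline against a 0.5 McFarland standard. Plates incubated at 37 °C, then MTT (5 mg/mL methanolic, 20 µL) added for 20 min. MIC taken as the lowest concentration with no yellow-to-blue colour change.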

Staphylococcus aureus [2] = test: Antimicrobial activity against epidemic methicillin-resistant Staphylococcus aureus 16 after 24 hrs by MTT assay; type: functional; conditions: Staphylococcus aureus, 16, 24 h; outline: as §1
Enterococcus faecalis = test: Antimicrobial activity against Enterococcus faecalis NCTC 12697 after 24 hrs by MTT assay; type: functional; conditions: NCTC 12697, 24 h; outline: as §2
Staphylococcus aureus [3] = test: Antimicrobial activity against epidemic methicillin-resistant Staphylococcus aureus 15 after 24 hrs by MTT assay; type: functional; conditions: Staphylococcus aureus, 15, 24 h; outline: as §1
Staphylococcus aureus [4] = test: Antimicrobial activity against Staphylococcus aureus […] after 24 hrs by MTT assay; type: functional; outline: as §1
Jurkat [5] = test: Induction of apoptosis in human Jurkat 16 cells assessed as DNA fragments release from apoptotic nuclei at 50 ug/ml after 48 hrs by propidium iodide based flow cytometry analysis; type: functional, cell-based
Outline: (§3)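 Cells grown in RPMI with 10% FCS and penicillin/streptomycin at 37 °C, 5% CO2. Plated in duplicate and treated 48 h with increasing concentrations. DNA released from apoptotic nuclei stained with propidium iodide. Percentage DNA fragmentation quantified by flow cytometry.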

MDA-MB-231 = test: Cytotoxicity against human MDA-MB-231 cells after 48 hrs by MTT assay; type: functional, cell-based; conditions: MDA-MB-231, 48 h
Outline: (§4)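 U-87 MG cells in MEM and MDA-MB-231 cells in DMEM, each with 10% FBS, L-glutamine, non-essential amino acids and sodium pyruvate, kept at 5% CO2. Log-phase cells exposed to increasing drug concentrations for 24 h, then grown in fresh medium for a further 48 h. MTT added for 4 h, formazan dissolved in DMSO, absorbance read. Viability normalised to untreated wells after subtracting Triton-treated wells. IC50 derived.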

[6] = Cytotoxicity against human U87MG cells after 48 hrs by MTT assay; type: functional, cell-based, U-87MG ATCC; conditions: U-87 MG; outline: as §4
L1236 [7] = test: Induction of apoptosis in human L1236 cells assessed as DNA fragments release from apoptotic nuclei at 50 ug/ml after 48 hrs by propidium iodide based flow cytometry analysis; type: functional, cell-based; outline: as §3
Jurkat [8] = test: Induction of apoptosis in human Jurkat 16 cells assessed as DNA fragments release from apoptotic nuclei after 48 hrs by propidium iodide based flow cytometry analysis; type: functional, cell-based; outline: as §3
Jurkat [9] = test: Induction of apoptosis in human Jurkat 16 cells assessed as DNA fragments release from apoptotic nuclei at 20 ug/ml after 24 hrs by propidium iodide based flow cytometry analysis; type: functional, cell-based
Outline: (§5)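 Cells grown in RPMI with 10% FCS and penicillin/streptomycin at 37 °C, 5% CO2. Treated 24 h at 20 µg/mL. Apoptotic DNA fragmentation measured as propidium iodide fluorescence by flow cytometry, reported as percentage of degraded DNA.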

L1236 [10] = test: Induction of apoptosis in human L1236 cells assessed as DNA fragments release from apoptotic nuclei at 20 ug/ml after 24 hrs by propidium iodide based flow cytometry analysis; type: functional, cell-based; outline: as §5

SMILES	MIC (Staphylococcus aureus [1]) [µg/mL]	MIC (Escherichia coli) [µg/mL]	MIC (Staphylococcus aureus [2]) [µg/mL]	MIC (Enterococcus faecalis) [µg/mL]	MIC (Staphylococcus aureus [3]) [µg/mL]	MIC (Staphylococcus aureus [4]) [µg/mL]	Activity (Jurkat [5])	IC50 (MDA-MB-231) [µg/mL]	IC50 [6] [µg/mL]	Activity (L1236 [7])	Activity (Jurkat [8])	Activity (Jurkat [9])	Activity (L1236 [10])
CN(C)[C@@H]1C(O)=C(C(N)=O)C(=O)[C@@]2(O)C(O)=C3C(=O)c4c(O)cccc4[C@@](C)(O)[C@H]3C[C@@H]12 [TETRACYCLINE]	0.25 (≈ 0.563 µM)	0.12 (≈ 0.27 µM)	0.5 (≈ 1.13 µM)	4 (≈ 9 µM)	0.12 (≈ 0.27 µM)	0.5 (≈ 1.13 µM)	–	–	–	–	–	–	–
COC(=O)Nc1coc(C(=O)Nc2coc(C(=O)NCCc3c[nH]c4ccccc34)c2)c1 [PROXIMICIN C]	> 256	> 128	> 256	> 128	> 128	> 256	Active	11.4 (≈ 26.1 µM)	12.7 (≈ 29.1 µM)	inactive	–	–	–
COC(=O)Nc1coc(C(=O)Nc2coc(C(=O)NCCc3ccc(O)cc3)c2)c1 [PROXIMICIN B]	4 (≈ 9.68 µM)	> 128	8 (≈ 19.4 µM)	4 (≈ 9.68 µM)	8 (≈ 19.4 µM)	8 (≈ 19.4 µM)	–	–	–	–	Dose-dependent effect	Active	Active
Cn1cc(NC(=O)c2cc(NC(=O)CNC(=N)N)cn2C)cc1C(=O)NCCC(=N)N [NETROPSIN]	16 (≈ 37.2 µM)	–	128 (≈ 297 µM)	–	–	64 (≈ 149 µM)	–	–	–	–	–	–	–
